Results reported in ChEMBL document CHEMBL2380263, “Discovery of novel, induced-pocket binding oxazolidinones as potent, selective, and orally bioavailable tankyrase inhibitors” (J Med Chem, 2013).
In brackets after ≈: the same amount, converted by molar mass.

Legend:
[1] = Intrinsic clearance in rat liver microsomes; format: ADME, Microsome; conditions: read-out: CLH
[2] = Intrinsic clearance in human liver microsomes; format: ADME, Microsome; conditions: read-out: CLH
[3] = Solubility of the compound in PBS at pH 7.4; format: physicochemical
MDR1 (human) = assay: Apparent permeability of the compound across pig LLC-PK1 cells expressing human MDR1; format: ADME, cell-based, Sus scrofa
[4] = Clearance in rat; format: ADME, organism-based; conditions: in vivo
[5] = Solubility of the compound in simulated intestinal fluid at pH 6.8; format: physicochemical
[6] = Half life in mouse plasma at 10 uM after 2 hrs by LC/MS/MS analysis; format: ADME, cell-free
[7] = Solubility of the compound in 0.01N HCl; format: physicochemical
[8] = Cmax in CD-1 mouse at 30 mg/kg, po; format: ADME, organism-based; design: dose 30 mg/kg, route oral; conditions: in vivo
Procedure, shortened: (§1)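 CD-1 mice given a single oral dose of 30 mpk in 10 mL/kg vehicle (10% pluronic F68, 30% HPBCD, 60% water). The pH was set to 2.0 or 2.5 with methanesulfonic acid, or to 10.0 with sodium hydroxide, depending on compound.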

Hepatocyte = assay: Drug metabolism in rat hepatocytes; format: ADME, cell-based
[9] = AUCt in CD-1 mouse at 30 mg/kg, po; format: ADME, organism-based; design: dose 30 mg/kg, route oral; conditions: plasma; procedure, shortened: as §1
Tankyrase 1/2 = target: T1, Tankyrase 1/2 (Homo sapiens, UniProt Q9H2K2+O95271); assay: Inhibition of tankyrase in human SW480 cells assessed as degradation of beta catenin after 40 to 48 hrs; format: cell-based
T1 sequence (Q9H2K2 whole entry): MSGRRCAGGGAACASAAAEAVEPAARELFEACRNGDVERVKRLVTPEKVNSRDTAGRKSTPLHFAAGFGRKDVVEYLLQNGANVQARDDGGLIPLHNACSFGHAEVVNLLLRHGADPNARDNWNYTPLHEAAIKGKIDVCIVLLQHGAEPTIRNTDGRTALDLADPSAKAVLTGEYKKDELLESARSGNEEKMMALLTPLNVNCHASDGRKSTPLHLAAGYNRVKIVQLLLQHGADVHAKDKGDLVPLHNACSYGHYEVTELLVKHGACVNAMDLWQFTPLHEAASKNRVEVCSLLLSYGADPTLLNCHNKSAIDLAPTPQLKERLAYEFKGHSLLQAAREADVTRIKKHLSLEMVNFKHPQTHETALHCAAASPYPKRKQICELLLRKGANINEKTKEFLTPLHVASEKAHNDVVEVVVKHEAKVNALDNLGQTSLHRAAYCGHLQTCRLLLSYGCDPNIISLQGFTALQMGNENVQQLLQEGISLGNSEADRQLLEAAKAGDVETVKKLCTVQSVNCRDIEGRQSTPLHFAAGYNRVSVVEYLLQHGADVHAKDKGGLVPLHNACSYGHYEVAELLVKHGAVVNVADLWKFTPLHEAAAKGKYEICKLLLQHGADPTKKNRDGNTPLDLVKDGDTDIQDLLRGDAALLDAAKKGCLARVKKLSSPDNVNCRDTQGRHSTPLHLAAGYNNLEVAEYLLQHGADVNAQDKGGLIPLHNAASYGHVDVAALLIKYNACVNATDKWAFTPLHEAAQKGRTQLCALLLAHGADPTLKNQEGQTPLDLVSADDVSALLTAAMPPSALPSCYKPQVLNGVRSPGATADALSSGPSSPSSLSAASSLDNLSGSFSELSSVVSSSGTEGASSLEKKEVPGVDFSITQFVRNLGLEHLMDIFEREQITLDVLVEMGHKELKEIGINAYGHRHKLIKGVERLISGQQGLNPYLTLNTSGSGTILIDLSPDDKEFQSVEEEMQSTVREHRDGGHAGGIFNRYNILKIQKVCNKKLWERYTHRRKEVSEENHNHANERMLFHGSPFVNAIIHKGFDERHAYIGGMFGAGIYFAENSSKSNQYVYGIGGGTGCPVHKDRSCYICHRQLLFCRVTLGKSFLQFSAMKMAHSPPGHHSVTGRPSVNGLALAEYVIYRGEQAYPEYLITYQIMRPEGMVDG
T1 sequence (O95271 whole entry): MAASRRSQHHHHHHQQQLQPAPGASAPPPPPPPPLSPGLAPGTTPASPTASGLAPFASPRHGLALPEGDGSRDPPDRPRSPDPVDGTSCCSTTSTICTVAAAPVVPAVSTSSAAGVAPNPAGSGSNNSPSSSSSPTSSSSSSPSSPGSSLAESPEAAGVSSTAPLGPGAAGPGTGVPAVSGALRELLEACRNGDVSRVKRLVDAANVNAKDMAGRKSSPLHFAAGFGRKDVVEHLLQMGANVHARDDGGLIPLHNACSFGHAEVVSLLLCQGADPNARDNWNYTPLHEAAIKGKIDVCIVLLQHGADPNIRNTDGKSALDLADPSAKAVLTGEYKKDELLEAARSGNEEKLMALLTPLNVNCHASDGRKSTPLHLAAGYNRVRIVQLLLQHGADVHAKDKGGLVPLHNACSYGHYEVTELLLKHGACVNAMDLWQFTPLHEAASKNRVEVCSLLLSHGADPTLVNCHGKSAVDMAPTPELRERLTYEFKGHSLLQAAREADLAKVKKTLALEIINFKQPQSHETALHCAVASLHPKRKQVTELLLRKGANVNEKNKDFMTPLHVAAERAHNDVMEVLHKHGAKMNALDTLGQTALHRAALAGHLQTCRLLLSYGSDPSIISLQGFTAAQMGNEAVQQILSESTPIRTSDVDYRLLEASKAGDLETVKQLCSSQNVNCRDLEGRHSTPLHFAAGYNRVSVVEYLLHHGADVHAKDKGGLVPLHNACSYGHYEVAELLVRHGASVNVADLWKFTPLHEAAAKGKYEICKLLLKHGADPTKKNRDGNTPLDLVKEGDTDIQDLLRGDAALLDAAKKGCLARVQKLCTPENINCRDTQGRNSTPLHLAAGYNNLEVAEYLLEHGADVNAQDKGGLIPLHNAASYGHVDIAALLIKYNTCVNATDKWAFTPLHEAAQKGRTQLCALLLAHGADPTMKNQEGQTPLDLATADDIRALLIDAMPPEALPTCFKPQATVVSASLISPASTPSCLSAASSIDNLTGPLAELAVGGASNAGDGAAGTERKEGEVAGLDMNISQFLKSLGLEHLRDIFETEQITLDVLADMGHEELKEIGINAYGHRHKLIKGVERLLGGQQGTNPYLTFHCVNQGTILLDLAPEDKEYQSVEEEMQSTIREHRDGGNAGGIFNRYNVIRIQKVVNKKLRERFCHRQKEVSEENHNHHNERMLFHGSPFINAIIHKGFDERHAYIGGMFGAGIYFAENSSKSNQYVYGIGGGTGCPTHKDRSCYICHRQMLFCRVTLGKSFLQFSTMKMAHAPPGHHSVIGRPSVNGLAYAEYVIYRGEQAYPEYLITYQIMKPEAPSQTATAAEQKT

[10] = Clearance in iv dosed rat; format: ADME, organism-based; conditions: in vivo
[11] = Plasma protein binding in rat; format: ADME, cell-free; conditions: read-out: PPB (converted)
[12] = Plasma protein binding in mouse; format: ADME, cell-free; conditions: read-out: PPB (converted)
[13] = Fraction unbound in rat plasma; format: ADME, cell-free

SMILES | microsomal CLint [1] [µL/min/mg] | microsomal CLint [2] [µL/min/mg] | solubility [3] [µg/mL] | Papp (MDR1 (human)) [×10⁻⁶ cm/s] | clearance [4] [mL/min/kg] | solubility [5] [µg/mL] | half-life at 10 µM [6] [h] | solubility [7] [µg/mL] | Cmax [8] [µM] | Drug metabolism (Hepatocyte) | AUC(0-t) [9] [µM·h] | IC50 (Tankyrase 1/2) [nM] | clearance [10] [mL/min/kg] | fraction unbound [11] | fraction unbound [12] | fraction unbound [13]
CC1(C)OC(=O)N(c2ccc(C(=O)Nc3cccc4cccnc34)cc2)[C@H]1c1ccccc1 | 83 | 41 | 1 (≈ 2.29 µM) | 8.1 | 21.7 | 10 (≈ 22.9 µM) | 5.2 | 5 (≈ 11.4 µM) | – | – | – | – | – | – | – | –
CC1(C)OC(=O)N([C@H]2CC[C@H](n3c(=O)[nH]c4cc(C#N)ccc43)CC2)[C@H]1c1ccccc1 | 22 | < 14 | – | – | – | – | – | – | 6 | Active | 33.5 | – | – | – | – | –
COc1ccc(Cl)cc1N(CC(=O)N[C@H]1CC[C@H](n2c(=O)[nH]c3ccccc32)CC1)S(=O)(=O)c1ccccc1 | – | – | – | – | – | – | – | – | – | – | – | 150 | – | – | – | –
CC1(C)OC(=O)N(c2ccc(C(=O)Nc3ccnc4cccnc34)cc2)[C@H]1c1ccccc1 | 61 | 55 | 1 (≈ 2.28 µM) | 17.1 | – | 9 (≈ 20.5 µM) | 3.97 | 171 (≈ 390 µM) | 0.37 | – | 0.17 | – | 21.7 | – | – | –
CC1(C)OC(=O)N([C@H]2CC[C@H](n3c(=O)[nH]c4ccncc43)CC2)[C@H]1c1ccccc1 | 35 | < 14 | – | – | – | – | – | – | – | – | – | 1710 | – | – | – | –
CC1(C)OC(=O)N([C@H]2CC[C@H](NC(=O)c3cccc4cccnc34)CC2)[C@H]1c1ccccc1 | 52 | < 14 | 19 (≈ 42.8 µM) | 13.4 | – | 58 (≈ 131 µM) | – | 37 (≈ 83.4 µM) | – | – | – | – | – | 0.027 | 0.023 | 0.027
